Data set [1] concerns the target Muscarinic acetylcholine receptor. Nature of the data set: Binding affinity against Muscarinic acetylcholine receptors using [3H]oxotremorine-M as radioligand in rat cortex. The method, boiled down:
(§1)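 Rat cortex radioligand displacement with [³H]oxotremorine-M, which labels the agonist conformational state of muscarinic receptors without subtype selectivity. Affinity is reported as Ki (nM) ± SEM.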

Data set [2] concerns Mustela putorius furo. Nature of the data set: Intravenous effective dose required to produce a 1 mV increase in transmural potential difference in ferrets (GI side effect). It is filed as functional. In outline: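 Anesthetized male ferrets (800–1200 g), fasted 24 h before surgery, dosed iv. Transmural potential difference across jejunal wall measured with calomel half-cells and salt bridges (one in luminal fluid, other via wick electrode in serosal fluid) to an electrometer. Value is dose giving >1 mV rise in potential difference; each animal its own control.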

In another data set the test system is Mus musculus. As to the kind of experiment: Analgesic activity measured using mouse writhing antinociceptive assay after subcutaneous administration. It is filed as functional. The conditions noted are these: sc. The method, boiled down: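 Male Cr1:CF1 mice, groups of 5–10, given vehicle or compound sc; 25 min later 0.5% acetic acid ip. Writhes per mouse counted in individual chambers 5–10 min after acid (30–35 min post-dose), expressed as mean writhes over 5 min. ED50 from linear regression.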

Data set [3] concerns Mustela putorius furo. As to the kind of experiment: Minimum intravenous effective dose required to inhibit jejunal motility in ferrets. The data set is classed as functional. The method, boiled down: (§2)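 Anesthetized male ferrets (800–1200 g), fasted 24 h before surgery, dosed iv. Spontaneous jejunal motility recorded manometrically via catheters inserted into jejunum. Value is minimum effective (threshold) dose inhibiting motility; each animal its own control; number of determinations recorded, SEM given when replicates differed.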

For data set [4], the system named is Mustela putorius furo. As to the kind of experiment: Minimum intravenous effective dose required to inhibit spontaneous motility in ferrets. The data set is classed as functional. The method, boiled down:
as §2

A short description of data set [5]: Mean plasma concentration measured 1 h following an oral dose of 30 mg/kg. It is filed as ADME, organism-based. Also on record: dose 30 mg/kg, route oral. The method, boiled down:
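Rats dosed orally at 30 mg/kg; parent compound plasma concentration measured 1 h after dosing, reported as mean.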

Data set [6] deals with Muscarinic acetylcholine receptor. Nature of the data set: Binding affinity against Muscarinic acetylcholine receptor using [3H]oxotremorine-M as radioligand in rat cortex. The method, boiled down: as §1

Experimental findings from ChEMBL document CHEMBL1130414, “Muscarinic analgesics with potent and selective effects on the gastrointestinal tract: potential application for the treatment of irritable bowel syndrome” (J Med Chem, 1997) are described below.

The Ki is a dissociation constant, usually derived from enzyme kinetics or from competition with a known ligand. In general, ED50 refers to the midpoint of the dose-response relation. High values mean weaker potency, low ones greater potency. Take `CCCCOc1nsnc1C1=CCCN(C)C1`: in data set [1], the Ki was 1.4 nM. Besides, the “ED (1mV)” value in the data set on Mustela putorius furo [2] was 7 µg/kg. The compound also yielded an ED50 with Mus musculus of 0.41 mg/kg. For the same compound, the Dose in the data set on Mustela putorius furo [3] is 3 µg/kg.

On to `CCCCSc1nccnc1C1CN2CCC1CC2` (configuration not stated), for which the Ki in data set [1] is 0.5 nM. Also, the “ED (1mV)” value with Mustela putorius furo [2] stood at 30 µg/kg. The compound also showed an ED50 in the data set with Mus musculus of 3.2 mg/kg. In the data set with Mustela putorius furo [3], this compound returned a Dose of 3 µg/kg.

As to `FC(F)(F)CCCSc1nsnc1[C@H]1CN2CCC[C@H]1C2`, the Ki in data set [1] is 0.42 nM. Besides, in the data set with Mustela putorius furo [2], the “ED (1mV)” value worked out at 15 µg/kg. The ED50 in the data set with Mustela putorius furo [4] is 0.17 µg/kg; with Mus musculus it was 0.1 mg/kg. This compound also displayed a concentration at 1 h in data set [5] of 805 ng/mL.

For `FC(F)(F)CCCCSc1nsnc1[C@@H]1CN2CCC[C@@H]1C2`, the Ki in data set [1] came out at 0.24 nM. Besides, the “ED (1mV)” value in the data set on Mustela putorius furo [2] was 10 µg/kg. This compound showed a 50% effective dose (ED50) in the data set with Mus musculus of 0.07 mg/kg. In addition, the Dose with Mustela putorius furo [3] turned out to be 1 µg/kg.

For the compound `FC(F)(F)CCCSc1nsnc1[C@H]1CN2CCC[C@@H]1C2`, the Ki in data set [1] came to 9.6 nM. For the same compound, the “ED (1mV)” value in the data set on Mustela putorius furo [2] was greater than 30 µg/kg. Moreover, the ED50 is 5.3 µg/kg with Mustela putorius furo [4] and 1.8 mg/kg in the data set with Mus musculus.

In turn, `CN1CCC=C(c2nsnc2SCCCc2cccs2)C1` had a Ki in data set [1] of 10 nM. Moreover, the “ED (1mV)” value in the data set with Mustela putorius furo [2] was determined as 30 µg/kg. Further, in the data set on Mus musculus, the ED50 was greater than 10 mg/kg. This compound also gave a Dose in the data set with Mustela putorius furo [3] of 30 µg/kg.

Compound `CCCCCCSc1nsnc1C1=CCCN(CC)C1` had a Ki in data set [1] of 18 nM. Also, in the data set with Mustela putorius furo [2], the “ED (1mV)” value is greater than 30 µg/kg. This compound also had an ED50 in the data set on Mus musculus greater than 10 mg/kg. This compound came in with a Dose with Mustela putorius furo [3] greater than 30 µg/kg.

Consider `CCCCSc1nsnc1C1=CCCNC1`, for which, in data set [1], the Ki was 3.5 nM. Besides, the “ED (1mV)” value with Mustela putorius furo [2] came to 30 µg/kg. In addition, the ED50 in the data set on Mus musculus stood at 0.14 mg/kg. In the data set on Mustela putorius furo [3], this compound yielded a Dose of 30 µg/kg.

`C=CCCCCOc1nsnc1C1=CCCN(C)C1` had a Ki in data set [1] of 3 nM. Also, the “ED (1mV)” value in the data set on Mustela putorius furo [2] turned out to be 3 µg/kg. In the data set on Mus musculus, this compound had an ED50 of 0.9 mg/kg. For the same compound, the Dose in the data set with Mustela putorius furo [3] came to 30 µg/kg.

For `FC(F)(F)CCSc1nsnc1[C@@H]1CN2CCC[C@@H]1C2`, the Ki in data set [1] came to 0.44 nM. In addition, in the data set with Mustela putorius furo [2], the “ED (1mV)” value amounted to 10 µg/kg. In addition, the ED50 in the data set on Mus musculus is 0.1 mg/kg. Further, the Dose with Mustela putorius furo [3] amounted to 3 µg/kg.

With `FC(F)(F)CCCSc1nsnc1[C@@H]1CN2CCC[C@H]1C2`, the inhibition constant Ki in data set [1] amounted to 25 nM. The “ED (1mV)” value with Mustela putorius furo [2] was greater than 30 µg/kg. Also, the ED50 is 4.7 µg/kg in the data set with Mustela putorius furo [4] and greater than 10 mg/kg in the data set with Mus musculus.

On to `CN1CCC=C(c2nsnc2SCCCc2ccccc2)C1`, for which the Ki in data set [1] worked out at 1 nM. Also, the “ED (1mV)” value with Mustela putorius furo [2] came out at 30 µg/kg. Moreover, in the data set with Mus musculus, the ED50 was greater than 10 mg/kg. The same compound returned a Dose in the data set on Mustela putorius furo [3] of 10 µg/kg.

Regarding `CCCCCCSc1nccnc1C1CN2CCC1CC2` (configuration not stated), the Ki in data set [1] is on record as 4 nM. The “ED (1mV)” value in the data set on Mustela putorius furo [2] was greater than 30 µg/kg. The 50% effect level in the data set on Mus musculus (ED50) was put at a dose of 2.3 mg/kg. In the data set with Mustela putorius furo [3], the Dose is greater than 30 µg/kg.

For `CCCCSc1nsnc1[C@@H]1CN2CCC[C@@H]1C2`, the Ki in data set [1] is reported as 0.45 nM. Moreover, the “ED (1mV)” value with Mustela putorius furo [2] was 1 µg/kg. This compound came in with an ED50 in the data set with Mus musculus of 0.19 mg/kg. The concentration at 1 h in data set [5] was 21 ng/mL. In addition, the Dose in the data set on Mustela putorius furo [3] came out at 1 µg/kg.

In data set [1], `FC(F)(F)CCCSc1nsnc1[C@@H]1CN2CCC[C@@H]1C2` had a Ki of 0.33 nM. In the data set on Mustela putorius furo [2], the “ED (1mV)” value is 2 µg/kg. For the same compound, the ED50 with Mustela putorius furo [4] was 17 µg/kg; with Mus musculus it was 0.35 mg/kg.

The compound `CCCCSc1nsnc1C1CN2CCCC1C2` (racemic) displayed a Ki in data set [1] of 0.36 nM. For the same compound, the “ED (1mV)” value in the data set on Mustela putorius furo [2] came out at 1 µg/kg. In addition, the 50% effect level in the data set with Mus musculus (ED50) was put at a dose of 0.03 mg/kg. In the data set on Mustela putorius furo [3], this compound yielded a Dose of 1 µg/kg.

The compound `FC(F)(F)CCCSc1nsnc1C1CN2CCCC1C2` (racemic) registered a Ki in data set [6] of 0.4 nM. Also, the “ED (1mV)” value with Mustela putorius furo [2] worked out at 30 µg/kg. Moreover, the 50% effect level in the data set on Mus musculus (ED50) was put at a dose of 0.1 mg/kg. The compound also came in with a Dose in the data set on Mustela putorius furo [3] of 1 µg/kg.

In data set [1], `CC(C)CCCSc1nsnc1C1CN2CCCC1C2` (racemic) came in with an inhibitory constant (Ki) of 0.91 nM. Further, the “ED (1mV)” value in the data set with Mustela putorius furo [2] came to 3 µg/kg. Also, the ED50 in the data set with Mus musculus stood at 0.95 mg/kg. Also, in the data set with Mustela putorius furo [3], the Dose is 30 µg/kg.

For `CN1[C@@H]2CC[C@H]1C[C@@H](OC(=O)C(CO)c1ccccc1)C2` (some centres not stated) [ATROPINE], the “ED (1mV)” value in the data set on Mustela putorius furo [2] was greater than 30 µg/kg. Besides, the results for the ED50 in the data set with Mustela putorius furo [4] and in the data set with Mus musculus were 0.73 µg/kg and greater than 30 mg/kg, respectively.

The compound `CN1CC[C@]23c4c5ccc(O)c4O[C@H]2[C@@H](O)C=C[C@H]3[C@H]1C5` [MORPHINE] registered an ED50 with Mus musculus of 0.3 mg/kg.

In the case of `CCCCSc1nsnc1C1CN2CCC1CC2` (configuration not stated) [VEDACLIDINE], the Ki in data set [1] is recorded as 0.4 nM. The “ED (1mV)” value in the data set on Mustela putorius furo [2] came out at 10 µg/kg. In the data set on Mus musculus, this compound came in with an ED50 of 0.19 mg/kg. Further, in the data set on Mustela putorius furo [3], the Dose turned out to be 3 µg/kg.
